# Published values of several laboratories.
# Compare with care: the assays were run in different laboratories.
Structure (SMILES),assay,test system,setting,quantity,result
CN(C)C/C=C/C(=O)Nc1cc2c(Nc3ccc(F)c(Cl)c3)ncnc2cc1O[C@H]1CCOC1,chemical stability,PBS,"250 µM, pH 7.4",half-life,> 100 h
Cc1c(C(=O)O)ccc2c3n(nc12)[C@@H]1[C@H](C3)N(CC2CC2)[C@@]2(C(=O)Nc3cc(Cl)ccc32)[C@H]1c1cccc(Cl)c1F,,"FVB mouse, plasma","oral, 10 mg/kg, single dose",bioavailability,79%
Cc1cc(-c2cn[nH]c2-c2cccc(OCc3cccc(C#N)c3)c2)cc(C)n1,,"mouse, plasma","oral, 200 mg/kg",bioavailability,47%
Cc1cc2sc(N)nc2c2cccnc12,,"female BALB/c mouse, plasma","intraperitoneal, 30 mg/kg, single dose",AUC(0-t),45500 ng·h/mL
CN1CCN(C(=O)[C@H](CCCN[C@@H]2C[C@H]2c2ccc(F)cc2)NC(=O)c2ccc(-n3ccnn3)cc2)CC1,,"CD-1 mouse, plasma","oral, 10 mg/kg",AUC(0-t),2.27 µM·h
Nc1ccc(/N=N/c2cccc(F)c2F)c(N)n1,,"male CD-1 mouse, plasma","intraperitoneal, 100 mg/kg",bioavailability,261%
Nc1ncn([C@H]2C[C@H](O)[C@@H](CO)O2)c(=O)n1,,"female C57BL/6 mouse, plasma","intravenous, 0.4 mg/kg",AUC(0-t),182 ng·h/mL
CNC(=O)c1ccc(N2C(=S)N(c3ccc(C#N)c(C(F)(F)F)c3)C(=O)C2(C)C)cc1F,,"male C57BL/6 mouse, plasma","oral, 0.0215 mmol/kg",bioavailability,45%
CC(C)C[C@H](NC(=O)[C@@H]1COCCCCCC(=O)N2C[C@H](F)C[C@H]2C(=O)N1)C(=O)[C@@]1(C)CO1,,"male BALB/c mouse, plasma","oral, 150 mg/kg",bioavailability,~10%
CCOc1ccc(N(C)S(=O)(=O)c2cc(Cl)sc2C(=O)Nc2cc(Cl)cc(C(=O)O)c2)cc1OC,,"male C57BL/6 mouse, plasma","intraperitoneal, 10 mg/kg",AUC(0-inf),6100 ng·h/mL
CC1=NN(/C(=N/c2nnc(C)s2)Nc2ccc(C)c(C)c2)C(c2cc(F)c(F)c(F)c2)S1 (stereo not shown),,"male CD-1 mouse, plasma","oral, 30 mg/kg",bioavailability,13.4%
CCN1CCN(Cc2ccc(NC(=O)c3ccc(C)c(NC(=O)c4cncc(-c5cccs5)c4)c3)cc2C(F)(F)F)CC1,,"mouse, plasma","intraperitoneal, 15 mg/kg, single dose",AUC(0-inf),1750 ng·h/mL
Cc1c(C(=O)O)ccc2c3n(nc12)[C@@H]1[C@H](C3)N(CC2CC2)[C@@]2(C(=O)Nc3cc(Cl)ccc32)[C@H]1c1cccc(Cl)c1F,,"female mouse, plasma","oral, 5 mg/kg",bioavailability,119%
